MC4R antag cAMP – antagonists of human melanocortin 4 receptor (MC4R) | inhibition, % at 6.5 µM | MC4R-expressing cells, MTII-stimulated cAMP, LANCE TR-FRET | hit rate 0.48% among 360,000 | AID 540295 | P32245;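 active means inhibition above its plate's cutoff, the mean of tested wells on that plate plus 3 SD, cut at about 29% in these data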;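 further: 0% = Melanotan II alone and 100% = Melanotan II plus saturating MCL0020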
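System: U2OS cells stably expressing human melanocortin 4 receptor (MC4R). Reagent: Melanotan II challenge after compound preincubation. Doses: 6.5 µM. Times: 30-min compound, 1-h challenge, 1-h detection, room temperature. Measured by: TR-FRET with Eu-cAMP and labeled anti-cAMP, 671 nm. Replicates: singlicate.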
PG9 Ab binder – PG9 antibody binding by small molecule | inhibition, % at 6.7 µM | TR-FRET gp120-PG9 antibody binding | AID 624416 | hit rate 0.43% among 360,000; in the data active means inhibition above about 8.5%
NR1D1 modulator – modulates human Rev-erb alpha binding to DNA; P20393; Rev-erbα–FITC-DNA binding, fluorescence polarization, 90 min; activity, % at 10 µM; hit rate 0.79% among 370,000;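 active means activity above about 14%, limit read from the data; passing the limit was not always enough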;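 further: 0% = DMSO wells with 35 nM protein and 100% = DMSO wells with 750 nM protein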
NTR1 ag – activates human neurotensin receptor 1 | hit rate 0.17% among 330,000 | P30989 | NTR1-U2OS beta-arrestin-GFP spot imaging, agonist mode | activation, % at 20 µM;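 active means activation at or above 40% of the spot to cytoplasm intensity ratio, with at least 20 cells analyzed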;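 further: 0% = DMSO without peptide and 100% = 100 nM NTR1 peptide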
Target sequence (P30989 whole entry, looked up): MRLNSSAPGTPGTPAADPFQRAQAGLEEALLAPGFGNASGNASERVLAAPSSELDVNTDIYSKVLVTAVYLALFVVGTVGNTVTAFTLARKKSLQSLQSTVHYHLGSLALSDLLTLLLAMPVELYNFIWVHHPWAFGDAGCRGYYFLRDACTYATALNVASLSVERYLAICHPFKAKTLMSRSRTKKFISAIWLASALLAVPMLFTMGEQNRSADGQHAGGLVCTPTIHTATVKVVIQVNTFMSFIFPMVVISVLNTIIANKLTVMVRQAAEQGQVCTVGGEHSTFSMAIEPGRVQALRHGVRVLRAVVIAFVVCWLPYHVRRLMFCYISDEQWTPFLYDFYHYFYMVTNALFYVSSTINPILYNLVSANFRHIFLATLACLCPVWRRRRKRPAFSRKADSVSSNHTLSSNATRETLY
MC4R barr agon – human MC4R agonism via beta-arrestin. P32245. U2OS MC4R beta-arrestin complementation, luminescence; percent of melanotan II response, DMSO zero. activation, % at 8.9 µM. AID 540308. hit rate 0.98% among 360,000;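 active means activation above a per-plate cutoff, the mean activation of sample wells on that plate plus 3 SD, cut at about 8% in these data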
cAMP nonselect – nonselective cAMP signaling inhibitor, MC4R antagonist counter-screen | parental U2OS, forskolin cAMP, LANCE TR-FRET | hit rate 26% among 1,600 | shares compounds with MC4R antag cAMP | AID 602193 | inhibition, % at 6.5 µM;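 active means mean inhibition over triplicates above the low-control well mean plus 3 SD, set per campaign, cut at about 13% in these data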;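 further: signal is single emission at 671 nm which falls as cellular cAMP rises; 0% = forskolin-stimulated wells and 100% = buffer without forskolin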
MC4R cAMP antag – human MC4R cAMP antagonism confirmation; hit rate 27% among 1,600; AID 602195; MC4R-expressing cells, MTII-stimulated cAMP, TR-FRET; inhibition, % at 6.5 µM; shares compounds with MC4R antag cAMP; in the data active means inhibition above about 29%;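 further: 0% = agonist stimulated wells alone and 100% = agonist stimulated wells plus saturating reference antagonist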
An asterisk follows results filed as active; x = not tested or not shown; ! = a repeat was not active. A selection: hits, their analogues and other compounds. The true share with any hit is near 2.5%.

SMILES | MC4R antag cAMP | PG9 Ab binder | NR1D1 modulator | NTR1 ag | MC4R barr agon | cAMP nonselect | MC4R cAMP antag
CCN(c1ccccc1)S(=O)(=O)c1ccc(NC(=O)c2nc(S(C)(=O)=O)ncc2Cl)cc1 | 60* | x | x | 0 | -3 | 24* | 46*
COc1ccc(NC(=O)CN2C(=O)C(C)SC(C)C2=O)cc1 (stereo unspecified) | 31* | -1 | 2 | -1 | -3 | 3 | 1
COc1cc(OC)cc(OC(=O)C2CCN(C(=O)c3ccc(F)cc3)CC2)c1 | 15 | 3 | 2 | 1 | -2 | x | x
CN1[C@@H](Cc2ccccc2)COc2cccc(N3CCCC3)c2S1(=O)=O | x | x | 4 | x | x | x | x
CCCOc1ccc(C(=O)N2CCC(Oc3cccnc3)CC2)cc1 | x | x | -2 | x | x | x | x
COc1cc(/C=N/NC(=O)c2ccc(COc3cc(C)ccc3C(C)C)cc2)cc(OC)c1O | 27 | 2 | -1 | 7 | 3 | x | x
OC(COc1ccccc1)CN1CCOCC1 (stereo unspecified) | 30* | -1 | -3 | 2 | -1 | 0 | 2
O=[N+]([O-])c1cc(S(=O)(=O)C(F)(F)F)ccc1Sc1nc2ccccc2s1 | 56* | -2 | 3 | -1 | -3 | 11 | 43*
CCOC(=O)c1cnc(-n2[nH]c(C)cc2=O)[nH]c1=O | 30* | -1 | -5 | 2 | -1 | -4 | 2
CCCC1CCC2(CCCN2CCOC(=O)Nc2ccccc2C)CC1 (stereo unspecified) | x | x | 2 | x | x | x | x
CCOc1ccc(Oc2c(Cl)cnn(Cc3cccc4ccccc34)c2=O)cc1 | x | x | -3 | x | x | x | x
CCOC(=O)N1CCN(CCC(=O)c2ccc(OC)cc2)CC1 | 33* | 1 | 1 | 3 | -4 | 10 | 22
O=C(Nc1ccccc1Cl)C1C(c2ccccc2)C1(Cl)Cl (stereo unspecified) | 4 | 0 | 4 | 1 | 4 | x | x
Cc1ccc(N2CCN(C(=O)c3cccc([N+](=O)[O-])c3)CC2)cc1Cl | 33* | -2 | 6 | 3 | 0 | 0 | -10
CN(/N=C/c1cc(Cl)cc(Cl)c1O)c1c(Cl)cccc1[N+](=O)[O-] | 30* | -3 | 7 | 2 | 0 | -4 | 12
O=c1c2ccccc2[nH]n1[C@@H](Cc1ccccc1)Cn1cc(-c2ccc(-c3ccccc3)cc2)nn1 | x | x | -2 | x | x | x | x
Cc1[nH]c(C)c(C(=O)/C=C/c2ccc([N+](=O)[O-])cc2)c1C | 31* | -3 | 4 | 6 | -2 | 11 | 31*
Cc1ccc(-c2nn(-c3ccccc3)cc2C(=O)Nc2ccc(C(=O)O)cc2)cc1 | 33* | 1 | -3 | 2 | 1 | 2 | -5
CCOC(=O)[C@]12CCCC=C1N(CCCOC)C(=O)[C@@H]2CC(=O)NCc1cccc2ccccc12 | x | x | 1 | x | x | x | x
COC(=O)C1=C(C)N(Cc2ccccc2C(F)(F)F)C(=NCc2ccccc2)NC1c1cccc(F)c1 (stereo unspecified) | x | 0 | -4 | x | x | x | x
COc1cccc(C(=O)Nc2ccc(S(=O)(=O)Nc3cc(C)nc(C)n3)cc2)c1 | 29* | -2 | 2 | 0 | -1 | -1 | -1
C#CC(=O)N(c1ccc(OC)cc1OC)C(C(=O)NC1CCCC1)c1cccs1 (stereo unspecified) | 43* | 1 | -6 | 4 | 9.0* | -38 | 42*
O=C(/C=C/c1ccco1)NC(=S)Nc1cc(-c2nc3ccccc3s2)ccc1Cl | 34* | -12 | -1 | x | -1 | 4 | 15
COCCn1c(=NC(=O)C2COc3ccccc3O2)sc2cc(S(N)(=O)=O)ccc21 (stereo unspecified) | 13 | 0 | -6 | 5 | -2 | x | x
CCOc1cccc(-c2nn3c(-c4cccc(C)c4)nnc3s2)c1 | x | x | 7 | x | x | x | x
SMILES | MC4R antag cAMP | PG9 Ab binder | NR1D1 modulator | NTR1 ag | MC4R barr agon | cAMP nonselect | MC4R cAMP antag
O=C(Cn1nnc(-c2ccncc2)n1)Nc1ccc(Oc2ccccc2)cc1 | x | x | 5 | x | x | x | x
O=C(N[C@H](Cc1ccccc1)C(=O)N1CCCN(Cc2ccccc2F)CC1)[C@H]1O[C@@H](n2ccc(=O)[nH]c2=O)[C@H](O)[C@@H]1O | x | -1 | 2 | x | x | x | x
COc1ccc(CC(=O)Oc2ccc(F)c(F)c2)cc1S(=O)(=O)N1CCOCC1 | 35* | 0 | -7 | 0 | -1 | 13 | 18
C[C@@H]1COc2cc(N3CCOCC3)ccc2S(=O)(=O)N1 | x | 2 | -2 | x | x | x | x
CCOC(=O)c1c(NC(=O)C[n+]2ccc(N(C)C)cc2)sc(C)c1C | 30* | -3 | 6 | 0 | -1 | 1 | -2
CCN1CCN(C(c2cccs2)C(C)NS(=O)(=O)c2ccc(C)cc2)CC1 (stereo unspecified) | 30* | -1 | -1 | -2 | -2 | 1 | -8
Cc1sc(NC(=O)CSc2nnc(COc3ccccc3)n2C)c(C#N)c1C | 12 | 0 | -6 | 3 | 7 | x | x
O=C1OCCC1Sc1nc2cc(Cl)ccc2n1Cc1ccccc1 (stereo unspecified) | 48* | 4 | 3 | 6 | -2 | 12 | 33*
C=CCN1C(=O)[C@@H](CC(=O)NCc2cccs2)[C@]2(C(=O)OC)CCCCC=C12 | x | x | -4 | x | x | x | x
CCOC(=O)c1ccc(NC(=O)N2CCN(c3cccc(OC)c3)CC2)cc1 | 29* | 1 | 1 | 3 | 0 | -5 | -6
COc1ccc(-c2cc(C(=O)N(C)CC(=O)Nc3ccccc3C(F)(F)F)c3ccccc3n2)cc1OC | 31* | 2 | -3 | x | -1 | 2 | 12
CN(Cc1ccc(F)cc1)C(=O)CN1C(=O)C2(OCCCO2)c2ccccc21 | x | x | 0 | x | x | x | x
CCN(CC)c1ccc(C2Nc3cccc4cccc(c34)N2)c(O)c1 | 33* | -2 | -1 | 3 | 0 | 3 | 29*
Cc1ccc(C(=O)Nc2nnc(S(=O)(=O)N3CCC(C)CC3)s2)cc1 | 5 | -1 | 0 | 2 | 0 | x | x
O=C(COC(=O)c1cccnc1Cl)Nc1ncc(Cl)cc1Cl | -3 | 2 | -8 | -2 | 0 | x | x
O=C(CSc1nnc2ccc(-c3ccccn3)nn12)Nc1ccc(F)cc1 | -2 | 0 | 4 | x | -1 | x | x
CCCCOc1ccc(C(NC(=O)OCC)NC(=O)OCC)cc1 | 29* | -3 | 4 | 1 | -2 | 0 | 2
O=C(Nc1nc(-c2cccs2)c(-c2ccccc2)s1)c1ccco1 | -2 | -1 | 1 | 10 | 0 | x | x
COc1ccc2c(C=Nc3c(C)n(C)n(-c4ccccc4)c3=O)c(O)n(Cc3ccco3)c(=O)c2c1 | 37*! | -2 | 2 | 2 | -2 | 2 | 1
CCCCCCCCN1C(=O)[C@@H](CC(=O)N2CCSCC2)C[C@@]2(C(=O)OC)C1=C[C@H](C(C)C)O[C@@H]2C1CC1 | x | x | -2 | x | x | x | x
COC(=O)c1ccc2c(=O)n(NC(C)=O)c(=S)[nH]c2c1 | -6 | 0 | 0 | -1 | -1 | x | x
